# Assay outcomes from PubChem BioAssay.
# An excerpt weighted towards active compounds, which were near 4.6% of everything screened.
# OX1R antag-1: blocks the human orexin 1 receptor; AID 434989; 330,000 tested, 0.43% active; inhibition, % at 5 µM; CHO/OX1R cells, Fluo-8 calcium fluorescence, orexin A; O43613;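 active means inhibition above its plate's threshold, mean inhibition of all tested compounds on the plate plus 3 SD, cut at about 37% in these data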;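 further: 0% = orexin A challenge wells and 100% = SB-334867-A antagonist wells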
# Target sequence (O43613 whole entry, looked up): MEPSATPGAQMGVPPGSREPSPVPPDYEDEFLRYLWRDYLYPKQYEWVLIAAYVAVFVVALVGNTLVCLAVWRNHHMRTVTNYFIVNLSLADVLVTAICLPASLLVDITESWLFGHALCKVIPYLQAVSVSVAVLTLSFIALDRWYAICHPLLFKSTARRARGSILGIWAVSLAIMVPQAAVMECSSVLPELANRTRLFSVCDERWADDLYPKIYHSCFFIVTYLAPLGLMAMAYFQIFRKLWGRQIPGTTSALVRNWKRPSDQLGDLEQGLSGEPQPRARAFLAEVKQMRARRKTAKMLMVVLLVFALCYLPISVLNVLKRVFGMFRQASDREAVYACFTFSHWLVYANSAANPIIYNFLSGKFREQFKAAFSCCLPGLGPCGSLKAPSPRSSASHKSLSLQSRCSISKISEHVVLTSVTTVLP
# TAAR1 agonist: agonists of human TAAR1. Q96RJ0. CHO RD-HGA16 TAAR1, Fluo-8 calcium fluorescence; vehicle wells 0%, saturating PEA agonist 100%. activation, % at 3 µM. 360,000 tested, 0.99% active;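 active means activation above the mean activation of all test compounds in the run plus 3 SD, cut at about 38% in these data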
#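 Signal – calcium-sensitive Fluo-8 signal, excitation 470-495, emission 515-575 nm · System – RD-HGA16 (CHO) cells co-expressing Gα16 and hTAAR1 · Incubation – 17-24 h seeding, 75 min 37 °C dye, 30 min RT · Compound dosing – 3 µM single concentration · Repeats – no replicates (n 1)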
# TAAR1 antagonist: human TAAR1 antagonism; inhibition, % at 3 µM; CHO RD-HGA16 TAAR1, Fluo-8 calcium fluorescence, antagonist; 360,000 tested, 1.5% active;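 active means inhibition above a per-plate cutoff, the mean inhibition of test compounds on that plate plus 3 SD, cut at about 49% in these data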;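 further: 0% = DMSO plus EC80 beta-PEA response and 100% = DMSO alone without agonist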
#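 Material: RD-HGA16 CHO cells with stable hTAAR1 and Gα16; Dosing: single nominal final test compound concentration of 3 µM; Schedule: seeding 17-24 h prior, 75-min 37 °C, 30-min RT dye loading; Detection: kinetic Fluo-8 calcium fluorescence measurement; Measure: % inhibition from peak post-agonist over basal fluorescence ratio; Benchmarks: vehicle and agonist controls.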
# GPR7 antagonist: human neuropeptides B/W receptor 1 antagonism; GPR7-expressing cells, fluorescence antagonist assay; inhibition, % at 4.4 µM; 290,000 tested, 1.1% active; AID 1861; in the data active means inhibition above about 16%, passing the limit was not always enough;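 further: cells stimulated with the agonist NPW; 0% = agonist with vehicle and 100% = vehicle without agonist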
# Target sequence (P48145 whole entry, looked up): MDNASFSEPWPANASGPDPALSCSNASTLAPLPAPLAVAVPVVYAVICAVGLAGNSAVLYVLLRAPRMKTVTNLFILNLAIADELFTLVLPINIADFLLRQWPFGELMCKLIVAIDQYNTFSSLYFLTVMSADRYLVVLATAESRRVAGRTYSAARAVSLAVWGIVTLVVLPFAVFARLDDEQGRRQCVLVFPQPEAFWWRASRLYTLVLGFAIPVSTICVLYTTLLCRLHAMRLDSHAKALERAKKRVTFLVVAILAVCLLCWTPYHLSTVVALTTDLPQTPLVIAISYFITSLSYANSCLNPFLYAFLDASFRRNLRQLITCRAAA
# OX1R antag-2: OX1R (human) antagonism; O43613; OX1R-expressing cells, FRET antagonist read-out; inhibition, % at 6.6 µM; 330,000 tested, 1.8% active; AID 485270; in the data active means inhibition mostly above about 38%, no sharp cut-off; inactive means mostly below about 40%;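 further: 0% = agonist challenge alone and 100% = reference antagonist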
# CHO parental Ca: counter-screen for OX1R antagonists: effect in parental CHO cells; parental CHO-K1, ATP-induced calcium, Fluo-8 fluorescence; inhibition, % at 5.6 µM; 330,000 tested, 0.63% active;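 active means inhibition above that plate's mean sample inhibition plus 3 SD, cut at about 26% in these data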;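 further: 0% = ATP-challenged DMSO wells and 100% = DMSO wells without ATP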
#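 Assay system: untransfected parental CHO cell line. Also added: ATP agonist challenge. Dosing: one dose, 5.6 µM nominal. Measured by: Fluo-8 fluorescence. Read-out: % inhibition. Benchmarks: ATP wells versus no-ATP DMSO wells. Repeats: no replicates.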
# TAAR1 nonsel count: nonselective antagonist in TAAR1 antagonist counter-screen; inhibition, % at 3 µM; counterscreen cell line, calcium fluorescence, antagonist mode; shares compounds with TAAR1 antagonist; 2,400 tested, 77% active; AID 651780; in the data active means inhibition above about 22%;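 further: CHO-Ga16 host cells stimulated with ATP at an EC80 level; 0% = agonist EC80 plus vehicle and 100% = vehicle without agonist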
# TAAR1 ant conf: human TAAR1 antagonism, confirmed; shares compounds with TAAR1 antagonist; TAAR1-expressing cells, fluorescence antagonist read-out; inhibition, % at 3 µM; 2,400 tested, 40% active; AID 651785; in the data active means inhibition above about 49%;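 further: CHO-Ga16 host cells challenged with agonist PEA near its EC80; 0% = agonist at EC80 plus vehicle and 100% = vehicle with no agonist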
# Ga16 nonsel ag: nonselective Ga16 agonist in TAAR1 antagonist counter-screen; shares compounds with TAAR1 antagonist; Ga16-expressing cells, calcium fluorescence, agonist counterscreen; activation, % at 3 µM; 2,400 tested, 18% active; AID 651953; in the data active means activation above about 12%;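 further: 0% = vehicle wells and 100% = saturating stimulus response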
# TAAR1 ag count: counter-screen for human TAAR1 antagonists: TAAR1 agonists; 2,400 tested, 2% active; activation, % at 3 µM; shares compounds with TAAR1 antagonist; AID 651955; hTAAR1 cell line, fluorescence activation, agonist mode; in the data active means activation above about 37%;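 further: CHO cells stably expressing TAAR1 with calcium dye readout; 0% = DMSO vehicle and 100% = full agonist response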
# * marks the source's active call; other numbers are inactive results; / = no result shown.
SMILES,OX1R antag-1,TAAR1 agonist,TAAR1 antagonist,GPR7 antagonist,OX1R antag-2,CHO parental Ca,TAAR1 nonsel count,TAAR1 ant conf,Ga16 nonsel ag,TAAR1 ag count
COc1ccc(Nc2ncc(C(=O)N3CCN(c4ccc(F)cc4)CC3)c3ccccc23)cc1,10.6,25.3,55.1*,20.5,11.8,9.8,36.7*,54.0*,10.8,8.2
CNC(=O)COc1ccc2oc3c(c2c1)CCCC3,-8.7,0.3,0.8,-4.4,37.6,-13.7,/,/,/,/
CCOc1cc(C=NN=C2c3ccccc3-c3ccccc32)ccc1O,/,5.1,-5.9,/,/,/,/,/,/,/
CC1(c2nnc(-c3ccccc3)o2)CC(c2c(Cl)cccc2Cl)=NO1 (stereo not drawn),-14.6,21.0,70.2*,/,10.0,-22.9,22.6*,53.2*,6.4,6.6
COC(=O)[C@]12C[C@H](CC(=O)N3CCCC3)C(=O)N(Cc3ccc4c(c3)OCO4)C1=C[C@H](COCc1ccccc1)O[C@@H]2C,/,-1.2,-18.4,/,/,/,/,/,/,/
Cn1cc(CCOCc2ccccn2)c2ccccc21,/,1.2,-22.4,/,/,/,/,/,/,/
COc1cccc(CNC(=O)C(C)n2ccc3cc(S(=O)(=O)N4CCCCCC4)ccc32)c1 (stereo not drawn),-4.9,0.1,-1.5,3.6,11.7,-5.5,/,/,/,/
CC(=O)c1sc(Nc2ccc(Oc3ccccc3)cc2)nc1C,/,0.3,45.8,/,/,/,/,/,/,/
COc1ccc(-c2coc3c(C(=O)Nc4cccc(C(C)=O)c4)cccc23)c(C)c1,/,0.7,57.2*,/,/,/,30.9*,30.8,0.9,-1.4
OC[C@@H]1CN(Cc2cccc(C(F)(F)F)c2)C[C@H](n2cnc3c(NCc4ccco4)ncnc32)O1,/,17.2,73.6*,/,/,/,22.5*,39.3,11.2,10.7
O=C1N[C@@H](c2ccccc2)COC(=O)[C@@H](Cc2ccc(F)cc2)CC/C=C/C[C@H]1CC(=O)N(CCO)Cc1ccccc1,-15.2,19.0,70.9*,/,6.9,-13.2,31.5*,55.8*,13.8*,21.4
CCC1=NN(C(=O)c2ccc(Cl)cc2)C(O)(c2ccc(C)cc2)C1 (stereo not drawn),/,0.4,4.4,-8.4,/,/,/,/,/,/
CCOC(=O)Cc1ccc(Nc2nc(NCc3cccs3)nc3ccsc23)cc1,/,6.2,75.6*,/,/,/,42.4*,45.2,5.0,-0.6
COC(=O)c1ccc(OCC(=O)Nc2ccccc2C(=O)NC2CC2)cc1,1.6,18.2,62.5*,/,8.6,-7.2,30.2*,48.3,9.8,8.2
COc1ccccc1CN(C)C(=O)c1cc(-c2cc(OC)c(OC)c(OC)c2)nc2ccccc12,-15.1,7.7,61.2*,-3.9,10.6,-14.8,35.3*,53.5*,4.6,4.1
Cc1ccc(C(=O)N2CCC(N3CCC(C(=O)N4CCOCC4)CC3)CC2)cc1,/,-1.0,-0.1,/,/,/,/,/,/,/
C[C@@]12C(=O)N(Cc3ccc(-c4ccccc4)cc3)CC(=O)N1[C@H](/C=C/c1ccccc1)[C@@H]1C(=O)N(c3ccccc3)C(=O)[C@@H]12,-25.7,10.1,53.9*,-1.9,11.5,-22.2,30.2*,30.1,3.4,3.5
COc1cc(C(=O)N/N=C/c2ccc(OC(=O)c3ccccc3Cl)cc2)ccc1O,6.0,13.4,80.3*,-16.1,10.5,3.6,29.8*,58.2*,11.4,35.3
CSCCC(NS(=O)(=O)c1ccc2c(c1)OCCO2)C(=O)N(C)Cc1ccc(C)cc1 (stereo not drawn),-24.8,11.3,63.2*,-12.6,2.2,-13.8,23.2*,46.8,11.1,11.3
Nc1ccc(C(=O)N/N=C\c2ccc(OC(=O)c3ccccc3Cl)cc2)cc1,-19.6,18.4,68.0*,5.0,1.8,8.8,28.8*,59.4*,8.9,24.6
O=C(NC1CCCCC1)C(c1cc2ccccc2o1)N1CCOCC1 (stereo not drawn),/,-0.3,0.7,/,/,/,/,/,/,/
O=C(N=Nc1c(O)[nH]c2ccccc12)c1cc(-c2ccc(F)cc2)n[nH]1,-1.3,4.3,64.9*,-4.2,25.2,-6.5,14.4,15.0,2.5,-0.5
Cc1ccc(NC(=O)c2ccc(C)cc2)cc1,-1.8,2.5,-6.7,/,31.3,-11.9,/,/,/,/
O=C1/C(=C/Nc2cccc([N+](=O)[O-])c2)CCc2ccccc21,-42.0,-0.3,51.4*,-9.0,10.8,-25.9,12.5,24.2,0.6,-5.1
Cc1ccc(-c2ccc(CN3C(C)C(=O)N(Cc4cn(CCC5OCCO5)nn4)CCS3(=O)=O)cc2)cc1 (stereo not drawn),/,6.8,-0.8,/,/,/,/,/,/,/
SMILES,OX1R antag-1,TAAR1 agonist,TAAR1 antagonist,GPR7 antagonist,OX1R antag-2,CHO parental Ca,TAAR1 nonsel count,TAAR1 ant conf,Ga16 nonsel ag,TAAR1 ag count
CCc1nc2ccc(C(=O)NCCOc3ccc(OC)cc3)cn2c1N(CCC(C)C)CCN(C)C,/,-0.2,-9.7,/,/,/,/,/,/,/
CCC(=O)Nc1nc(-c2ccc3c(c2)CC(C)N3S(C)(=O)=O)cs1 (stereo not drawn),-25.0,9.9,42.6,-4.8,54.6,-19.4,/,/,/,/
O=C(NC1CCN(Cc2ccccc2)CC1)c1cc(S(=O)(=O)N2CCOCC2)ccc1Cl,/,1.1,-2.8,/,/,/,/,/,/,/
CN1OC[C@@H]2CN(Cc3ccccc3)[C@H](c3cccc(-c4ccc(C#N)cc4)c3)C[C@@H]21,/,-0.3,-14.9,/,/,/,/,/,/,/
COc1ccc(CCNC(=O)c2ccc3c(c2)NC(=O)C(CSCc2cc(C)ccc2C)N3)cc1OC (stereo not drawn),-11.5,/,/,-2.3,24.6,5.7,/,/,/,/
Cc1nc(-c2ccc(S(=O)(=O)Oc3ccccc3Cl)s2)cs1,9.5,8.7,78.7*,2.0,5.6,57.5*,28.1*,49.1*,2.3,3.2
COc1ccc(C2=NS(=O)(=O)N(C)C(C(=O)Nc3cc(C)ccc3O)=C2)cc1OC,-7.5,12.6,70.1*,6.1,10.0,18.4,39.6*,51.4*,8.8,6.1
Cc1cc(C)n(-c2ccc(C(=O)Nc3ccc(C)c(S(=O)(=O)N4CCOCC4)c3)cc2)n1,-12.0,17.4,77.6*,1.5,25.3,-7.2,41.0*,55.3*,13.8*,16.2
CCc1c(-c2ccc(Br)cc2)ncn1CCc1ccccc1OC,/,23.7,11.6,/,/,/,/,/,/,/
CC(=O)c1ccc(S(=O)(=O)NC2CCSc3ccccc32)cc1 (stereo not drawn),-7.4,1.1,1.7,1.4,18.9,-5.9,/,/,/,/
COc1ccc(CCNC(=O)c2ccc(-c3ccc([N+](=O)[O-])cc3)o2)cc1OC,1.3,13.0,61.1*,-5.8,13.5,-0.1,22.0*,34.4,11.1,9.6
